Sampled rows, rich in hits. Any-hit rate of the full collection: about 3.3%.
Granule exo inh: LAMP-1 surface exposure blockers, TALL-104 cells – cell-based, flow cytometry, MLPCN library, primary screen | inhibition, % at 10 µM | TALL-104 LAMP-1 surface exposure; cells stimulated with thapsigargin and PMA | AID 651702, 2012 | 360,000 compounds, 0.66% hits;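 active = inhibition above about 55%, limit read from the data; inconclusive = no clear call, values can overlap the other calls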
Myeloid diff 2: induction of myeloid progenitor differentiation, primary screen, cell-based, flow cytometry, MLPCN library. ER-HoxA9 myeloid progenitors, lysozyme-GFP differentiation. calls only at 10 µM. 360,000 compounds, 1% hits;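 active = normalized GFP-positive differentiation at or above the plate's own cutoff, the solvent-only control mean plus 3 SD; inconclusive = no clear call, values can overlap the other calls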;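 note: cells exposed to compound for four days before flow analysis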
ABCB6 inh 2: ABCB6 transporter inhibitors, primary screen, K562-ABCB6 cells, flow cytometry, MLPCN library. ATP-binding cassette sub-family B member 6 (Homo sapiens), Q9NP58. K562-ABCB6 porphyrin accumulation, 1 h; stronger effect = lower value. fluorescence ratio to DMSO, % at 10 µM. 360,000 compounds, 0.19% hits. AID 602162, 2011;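 active = fluorescence ratio to DMSO below 75%, the collection mean minus 3 SD; inconclusive = too few cells collected in the well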;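 note: signal is porphyrin accumulated inside mitochondria; 100% equals median channel fluorescence of DMSO control wells; lower ratio means ABCB6 inhibition with less porphyrin fluorescence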
NRP1-CendR mod: modulators of CendR peptide binding to NRP-1, primary screen, biochemical, fluorescence polarization, uHTS. Neuropilin-1 (Homo sapiens), O14786. FAM-RPARPAR peptide binding to NRP-1. inhibition, % at 25 µM. 360,000 compounds, 0.85% hits;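 active = inhibition or corrected inhibition above about 18%, plus a signal ratio from 0.5 to 1.5, limit read from the data, passing the limit was not always enough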
ATG4B inh: ATG4B protease inhibitors, primary screen, biochemical, fluorescence, uHTS | Cysteine protease ATG4B (Homo sapiens), Q9Y4P1 | ATG4B cleavage of LC3-PLA2, NBD-HPC fluorescence, 1 h | inhibition, % at 8.33 µM | 340,000 compounds, 0.51% hits; in the data active = inhibition above about 40%
Arr AP2 block: inhibitors of beta-arrestin/AP2 binding, primary screen, biochemical, GPCR trafficking, flow cytometry; FITC-arrestin peptide / GST-AP2 beads; AP2 beta2 appendage carries R879A mutation; inhibition, % at 10 µM; 340,000 compounds, 0.31% hits; AID 504490, 2011;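 active = inhibition above a set limit, near 3 SD of compounds lacking own fluorescence, cut at about 54% in these data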;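 note: plate controls were DMSO wells for no effect and 5 µM unlabelled arrestin peptide for full effect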
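System: GST-tagged AP2 beta2-adaptin appendage (R879A) on 4 µm glutathione beads / Reagent: FITC-arrestin peptide, 50 nM / Detection: HyperCyt-sampled flow cytometry, FL1 channel, ex 488/em 535 nm / Timing: 12 min plus 1 h, RT / Buffer or medium: PBS plus Tween 20 (0.05%) and BSA (0.1%)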
Exocytosis CP01: inhibitors of lytic granule exocytosis, confirmation, TALL-104 cells, flow cytometry, Cherry Pick01; shares compounds with Granule exo inh; LAMP-1 externalization; stimulated with PMA plus thapsigargin; inhibition, % at 10 µM; 1,500 compounds, 11% hits; AID 651954, 2012; in the data active = inhibition above about 60%;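 note: 0% = stimulated vehicle wells and 100% = unstimulated wells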
Active calls of the source: *; i = inactive; u = inconclusive; x = no result shown.

SMILES | Granule exo inh | Myeloid diff 2 | ABCB6 inh 2 | NRP1-CendR mod | ATG4B inh | Arr AP2 block | Exocytosis CP01
CN(C)CCCN(C(=O)CCSc1ccccc1)c1nc2cc3c(cc2s1)OCO3 | 60* | u | 92 | 0 | -3 | 4 | 70*
O=C(OCC(=O)N1CCCc2ccccc21)c1c(F)cccc1F | -14 | i | 96 | 2 | 8 | -6 | x
Cc1csc(SCC(=O)NC(C)C2CC3CCC2C3)n1 (centres undefined) | -4 | i | 98 | -4 | -12 | -1 | x
CC(C)NC(=O)c1ccccc1NS(=O)(=O)c1ccc(Br)s1 | 59* | i | 99 | -1 | 6 | -5 | -13
CCOc1ccc2nc(C)cc(Nc3cccc([N+](=O)[O-])c3)c2c1 | 90* | i | 95 | 9 | -18 | 2 | 80*
O=C(Cn1nc(CNc2ccc(Br)cc2)[n+]2c1CCCCC2)c1ccc([N+](=O)[O-])cc1 | -2 | i | 98 | -4 | -3 | -2 | x
Cc1ccc2c(Cl)cc(Cl)c(OCc3c(C)noc3C)c2n1 | 59* | i | 96 | 8 | -1 | -5 | -4
COc1ccc(N2CCOCC2)c(NC(=O)c2cc3ccccc3o2)c1 | 75* | i | 104 | -7 | 2 | 8 | -13
c1cc2c3c(cccc3c1)NC1(CCCCCC1)N2 | 10 | i | 109 | 0 | 5 | 52 | x
CC1(C)CC2CC(C)(CN2C(=O)NC(=O)c2ccccc2)C1 (centres undefined) | 66* | i | 97 | 10 | -4 | 3 | -5
CCOC(=O)C1(CCOc2ccccc2)CCN(Cc2ccc(O)c(OCC)c2)CC1 | 81* | i | 92 | -2 | -5 | 12 | -3
CCOC(=O)c1nnc(-c2ccc(C)cc2)nc1Oc1ccccc1Cl | 67* | i | 103 | -11 | -7 | -3 | 8
COc1ccccc1C(=O)Nc1cccc2cccnc12 | 56* | i | 100 | 0 | -10 | -10 | -14
O=C1[C@@H]2Cc3c([nH]c4ccccc34)CN2C(=O)CN1CCCO | 14 | i | 100 | 15 | 1 | -7 | x
CN(CCCNC(=O)CSc1cc(=O)n(C)c2cc(Cl)ccc12)Cc1ccccc1 | 4 | i | 106 | -8 | -5 | 1 | x
CN(c1ccccc1)S(=O)(=O)c1cccc(C(=O)NCCc2c[nH]c3ccccc23)c1 | 66* | i | 107 | 2 | -7 | -8 | 86*
CCOc1cc(CNCc2cccnc2)cc(Br)c1OCC(N)=O | -10 | i | 95 | -2 | 0 | -6 | x
Cc1ccccc1Nc1nc(N)nc(COC(=O)c2ccc(S(=O)(=O)N(C)C)cc2)n1 | 63* | i | 98 | 1 | -2 | -13 | -13
COc1ccc(-c2nc(CN3CCN(c4cc(C)nc(C)c4)CC3)c(C)o2)c2ccccc12 | 58* | i | 101 | -4 | 23 | 10 | 36
COc1ccc(S(=O)(=O)N(C(=O)c2ccco2)c2cc3sc(=O)oc3c3ccccc23)cc1 | 83* | i | 97 | 4 | -8 | 2 | -13
C[C@H](O)[C@@H]1C(=O)N2CCc3c([nH]c4ccccc34)[C@@H]2C[C@@H]1N(C)Cc1ccc2c(c1)OCO2 | -2 | i | 100 | 1 | x | x | x
C=CCN(CC=C)C(=O)Cn1cnc([N+](=O)[O-])n1 | -1 | i | 104 | -3 | 6 | 5 | x
Oc1ccc(Cl)cc1/C=C/c1ccc2cccc(O)c2n1 | 78* | i | 101 | -1 | 13 | -20 | -9
Clc1cccc(Cl)c1C1=NOC(c2nnc(-c3ccccc3)o2)C1 (centres undefined) | 4 | i | 102 | 2 | 6 | -3 | x

Compound activity as filed in PubChem BioAssay.
